Here are results for one compound from ChEMBL document CHEMBL1255440, “An antimicrobial peptide that targets DNA repair intermediates in vitro inhibits Salmonella growth within murine macrophages” (Antimicrob Agents Chemother, 2010).

Data set [1] deals with Salmonella typhimurium. Briefly: Antibacterial activity against 10 MOI Salmonella enterica subsp. enterica serovar Typhimurium G785 transfected with SOS-inducible beta-galactosidase reporter infected in mouse J774A1 cells assessed as bacterial number at 50 uM after 4 hrs postinfection. The data set is classed as functional, J774.A1. The method in brief: (§1)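 J774A.1 cells infected at MOI 10 with sulA promoter-lacZ reporter strain G785 using the gentamicin-protection protocol, treated with peptide (DMSO vehicle controls) plus 15 μg/ml gentamicin for 4 or 24 h. Released bacteria were plated for colony counts in parallel, and were incubated with 33 μM C12FDG (with 0.2 mM EDTA) in LB for 2 h at 37°C. Flow cytometry gave % fluorescein-positive among LPS-antibody-positive particles; Wilcoxon exact test.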

For data set [2], the system named is Salmonella typhimurium. Briefly: Antibacterial activity against 10 MOI Salmonella enterica subsp. enterica serovar Typhimurium G785 transfected with SOS-inducible beta-galactosidase reporter infected in mouse J774A1 cells assessed as bacterial number at 100 uM after 4 hrs postinfection. The data set is classed as functional, J774.A1. The method in brief: as §1

Data set [3] concerns Salmonella typhimurium. Briefly: Antibacterial activity against 10 MOI Salmonella enterica subsp. enterica serovar Typhimurium G785 transfected with SOS-inducible beta-galactosidase reporter infected in mouse J774A1 cells assessed as bacterial number at 150 uM after 4 hrs postinfection. The data set is classed as functional, J774.A1. The method in brief:
as §1

Data set [4] concerns Salmonella typhimurium. Briefly: Antibacterial activity against 10 MOI Salmonella enterica subsp. enterica serovar Typhimurium G785 transfected with SOS-inducible beta-galactosidase reporter infected in mouse J774A1 cells assessed as SOS induction at 50 uM after 4 hrs postinfection. The data set is classed as functional, J774.A1. The method in brief: as §1
Data set [5] deals with Salmonella typhimurium. Briefly: Antibacterial activity against 10 MOI Salmonella enterica subsp. enterica serovar Typhimurium G785 transfected with SOS-inducible beta-galactosidase reporter infected in mouse J774A1 cells assessed as bacterial number at 100 uM after 24 hrs postinfection. The data set is classed as functional, J774.A1. The method in brief: as §1
Data set [6] concerns Salmonella typhimurium. Briefly: Antibacterial activity against 10 MOI Salmonella enterica subsp. enterica serovar Typhimurium G785 transfected with SOS-inducible beta-galactosidase reporter infected in mouse J774A1 cells assessed as SOS induction at 100 uM after 24 hrs postinfection. The data set is classed as functional, J774.A1. The method in brief: as §1
Data set [7] can be described thus: Cytotoxicity against mouse J774A1 cells assessed as live cells at 50 uM by calcein AM assay. To be noted: read-out: Activity. The data set is classed as cell-based, J774.A1. The procedure, abridged:
(§2)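 Cells seeded at 300,000/well and allowed to adhere, then given fresh DMEM with or without peptide for 24 h. Cells trypsinized, stained with a mammalian Live/Dead viability/cytotoxicity kit and analyzed by flow cytometry. Wilcoxon exact test.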

Data set [8] in a line: Cytotoxicity against mouse J774A1 cells assessed as live cells at 100 uM by calcein AM assay. The data set is classed as cell-based, J774.A1. Conditions: read-out: Activity. The procedure, abridged:
as §2

The nature of data set [9]: Cytotoxicity against mouse peritoneal macrophages assessed as live cells at 50 uM by calcein AM assay. The data set is classed as cell-based, Peritoneal macrophage cell. To be noted: read-out: Activity. The method in brief: as §2
Data set [10] in a line: Cytotoxicity against mouse peritoneal macrophages assessed as dead cells at 50 uM by propidium iodide assay. The data set is classed as cell-based. To be noted: peritoneal macrophage cell. The procedure, abridged:
as §2

The nature of data set [11]: Drug uptake in mouse peritoneal macrophages assessed as dimer to monomer peptide ratio at 150 uM after 24 hrs at 37 degC by HPLC analysis. The data set is classed as ADME, cell-based. Conditions: peritoneal macrophage cell. The procedure, abridged: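 Macrophages were elicited in 8–12-week-old female BALB/c mice with 4% thioglycolate i.p. and harvested by lavage 4 days later. Cells were seeded at 300,000 per well for 24 h, then given unlabeled peptide in DMEM for 24 h at 37°C. Lysates were run on reverse-phase HPLC at A280. Monomer (17.5 min) and dimer (17.75 min) peak areas were compared with a standard curve. Concentration assumed 1 pl per cell; values are means of three determinations.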

Data set [12] deals with J774.A1. Briefly: Drug uptake in mouse J774A1 cells assessed as dimer to monomer peptide ratio at 150 uM after 24 hrs at 37 degC by HPLC analysis. The data set is classed as ADME, cell-based. To be noted: j774.a1, 24 h. The method in brief: (§3)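 J774A.1 cells were incubated with unlabeled peptide for 5 or 24 h at 37°C or 4°C, washed in ice-cold PBS and lysed with NP-40 buffer. Lysates were run on reverse-phase HPLC with an acetonitrile/0.1% TFA gradient and A280 fractions. Monomer (~17.5 min) and dimer (~17.75 min) peak areas were compared against a standard curve. Intracellular mM was calculated using 300,000 cells and 1 pl/cell, with concentration expressed as monomer mass.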

For data set [13], the system named is J774.A1. Briefly: Drug uptake in mouse J774A1 cells assessed as dimer to monomer peptide ratio at 100 uM after 24 hrs at 37 degC by HPLC analysis. The data set is classed as ADME, cell-based. To be noted: j774.a1, 24 h. The method in brief: as §3
Data set [14] concerns J774.A1. Briefly: Drug uptake in mouse J774A1 cells assessed as total peptide concentration at 100 uM after 24 hrs at 37 degC by HPLC analysis. The data set is classed as ADME, cell-based. Conditions: j774.a1, 24 h. The procedure, abridged: as §3
Data set [15] relates to J774.A1. Briefly: Drug uptake in mouse J774A1 cells at 1 uM after 4 hrs by confocal laser microscopy. To be noted: j774.a1, 4 h. The data set is classed as ADME, cell-based. The method in brief: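 Cells were seeded at 200,000 per chamber-slide well and left to adhere overnight at 37°C. They were then exposed in DMEM to peptide carrying an N-terminal rhodamine label, at 37°C or, where stated, 4°C. Cells were washed three times in PBS, fixed in 4% paraformaldehyde for 30 min, and mounted in antifade. Optical slices near the cell centre were imaged by confocal laser microscopy.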

For data set [16], the system named is J774.A1. Briefly: Drug uptake in mouse J774A1 cells assessed as dimer to monomer peptide ratio at 50 uM after 5 hrs at 37 degC by HPLC analysis. The data set is classed as ADME, cell-based. To be noted: j774.a1, 5 h. The procedure, abridged:
as §3

The subject of data set [17] is J774.A1. Briefly: Drug uptake in mouse J774A1 cells assessed as total peptide concentration at 50 uM after 5 hrs at 4 degC by HPLC analysis. The data set is classed as ADME, cell-based. To be noted: j774.a1, 5 h. The method in brief: (§4)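 J774A.1 cells were seeded at 300,000 per well and allowed to adhere for 24 h at 37°C in 5% CO2. Medium was replaced with DMEM containing unlabeled peptide, and cells were held at 37°C or 4°C. After three washes in ice-cold PBS, cells were lysed in NP-40 buffer and debris spun out. Reverse-phase HPLC was read at 280 nm. Peaks at 17.5 and 17.75 min were integrated against a standard curve. Intracellular mM was calculated from 300,000 cells at 1 pl each, using monomer mass.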

In data set [18] the test system is J774.A1. Briefly: Drug uptake in mouse J774A1 cells assessed as total peptide concentration at 150 uM after 5 hrs at 4 degC by HPLC analysis. The data set is classed as ADME, cell-based. To be noted: j774.a1, 5 h. The procedure, abridged: as §4
Data set [19] deals with Salmonella typhimurium. Briefly: Antibacterial activity against 1 MOI Salmonella enterica subsp. enterica serovar Typhimurium infected in mouse J774A1 cells assessed as reduction in bacterial growth at 2.5 times MIC. The data set is classed as functional, organism-based. To be noted: J774.A1. The procedure, abridged: (§5)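 J774A.1 cells or thioglycolate-elicited BALB/c peritoneal macrophages seeded at 200,000/well, overnight 37°C 5% CO2; infected with GFP strain SDT1416, 1 h invasion, washed, 1 h in DMEM with 15 μg/ml gentamicin. Then fresh DMEM plus 15 μg/ml gentamicin with or without peptide (DMSO vehicle) for 24 h at 37°C; macrophages lysed with 1% Triton X-100, plated on LB agar for CFU.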

Data set [20] concerns Salmonella typhimurium. Briefly: Antibacterial activity against 1 MOI Salmonella enterica subsp. enterica serovar Typhimurium infected in mouse J774A1 cells assessed as fold reduction in bacterial growth at 100 uM after 24 hrs. The data set is classed as functional, J774.A1. The procedure, abridged:
as §5

The test system of data set [21] is Salmonella typhimurium. Briefly: Antibacterial activity against 1 MOI Salmonella enterica subsp. enterica serovar Typhimurium infected in mouse J774A1 cells assessed as reduction in bacterial growth at 50 uM after 24 hrs. The data set is classed as functional, J774.A1. The arrangement: scale not given: the % may be the effect or the level left. The procedure, abridged:
as §5

For data set [22], the system named is Salmonella typhimurium. Briefly: Antibacterial activity against 1 MOI Salmonella enterica subsp. enterica serovar Typhimurium infected in mouse peritoneal macrophages assessed as reduction in bacterial growth after 24 hrs. The data set is classed as functional, organism-based. The procedure, abridged:
as §5

Data set [23] relates to J774.A1. Briefly: Drug uptake in mouse J774A.1 cells assessed as total peptide concentration at 100 uM after 24 hrs at 4 degC by HPLC analysis. Conditions: J774A.1, 24 h.

Activity calls are given as the source filed them. The calls are words filed in the database; no cut-off is given here.

Regarding `N=C(N)NCCC[C@@H](NC(=O)[C@@H](CS)NC(=O)[C@@H](Cc1ccc(O)cc1)NC(=O)[C@@H](Cc1c[nH]c2ccccc12)NC(=O)[C@@H](CCCNC(=N)N)NC(=O)[C@H](N)Cc1c[nH]c2ccccc12)C(=O)O`, the Activity in the data set on Salmonella typhimurium [1] was determined as 57.1%; in the data set with Salmonella typhimurium [2], 19%; in the data set with Salmonella typhimurium [3], 3%; in the data set on Salmonella typhimurium [4], 0.3%; with Salmonella typhimurium [5], 2.8%; with Salmonella typhimurium [6], 16.5%. The Activity in data set [10] is 3.2%; in the data set with Salmonella typhimurium [21], 68.5%; in the data set on Salmonella typhimurium [22], “Dose-dependent effect”. The figures for the viability at 50 µM in data set [7] and in data set [9] were 93% and 94.2%, respectively. For the same compound, the viability at 100 µM in data set [8] is 58.9%. The Ratio is given as 11.4 in [11], 12.5 in the data set on J774.A1 [12], 2.9 with J774.A1 [13] and 2.1 in the data set with J774.A1 [16]. Also, the Drug uptake was 16.9 mM in the data set on J774.A1 [14]; “Active” in the data set on J774.A1 [15]; 1.2 mM in the data set on J774.A1 [17]; 15.8 mM in the data set with J774.A1 [18]; 32.9 mM with J774.A1 [23]. Also, the outcome in the data set on Salmonella typhimurium [19] was Active. Besides, the fold change (FC) with Salmonella typhimurium [20] is above 100.
